In ChEMBL document CHEMBL1268948, “1,6-AnhMurNAc derivatives for assay development of amidase AmiD” (Bioorg Med Chem, 2010):
The source made the active and inactive calls. The calls are words filed in the database; no cut-off is given here.

How the values were obtained:
[1] = system: Escherichia coli; assay: Inhibition of Escherichia coli N-acetyl-muramoyl-L-alanine amidase AmiD assessed as residual activity at 1 mM preincubated for 30 mins
[2] = system: Escherichia coli; assay: Inhibition of Escherichia coli N-acetyl-muramoyl-L-alanine amidase AmiD assessed as residual activity at 100 uM after 20 mins
In short: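 Periplasmic soluble E. coli AmiD (sAmiD, 39 nM) was preincubated with the test compound for 20 min at 30 °C in 20 mM sodium phosphate buffer containing 48 nM ZnCl₂. Residual activity was taken as the initial rate of hydrolysis of 29 µM TCT (GlcNAc-anhMurNAc-tetrapeptide) added afterwards. The reaction was stopped after 20 min with diluted H₃PO₄ and analysed by RP-HPLC.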

[3] = system: Escherichia coli; assay: Inhibition of Escherichia coli N-acetyl-muramoyl-L-alanine amidase AmiD assessed as residual activity at 1 mM after 20 mins; values are per cent of control
[4] = system: Escherichia coli; assay: Inhibition of Escherichia coli N-acetyl-muramoyl-L-alanine amidase AmiD assessed as residual activity at 0.5 mM after 20 mins; values are per cent of control

inhibition [1]	inhibition [2]	residual activity [3] [%]	residual activity [4] [%]	SMILES
inactive				CC(=O)N[C@H]1[C@@H]2OC[C@@H](O2)[C@@H](OCc2ccccc2)[C@H]1O[C@H](C)C(=O)O
inactive	inactive			CC(=O)N[C@H]1[C@@H]2OC[C@@H](O2)[C@@H](O)[C@H]1O[C@H](C)C(=O)Nc1ccc(C(F)(F)F)cc1
inactive	inactive			CC(=O)N[C@H]1[C@@H]2OC[C@@H](O2)[C@@H](O)[C@H]1O[C@H](C)C(=O)Nc1ccc(C(C)=O)cc1
	inactive	64	83	CC(=O)N[C@H]1[C@@H]2OC[C@@H](O2)[C@@H](O)[C@H]1O[C@H](C)C(=O)N[C@@H](C)C(=O)N[C@H](CCC(=O)Nc1ccccc1)C(=O)O
inactive	inactive			CC(=O)N[C@H]1[C@@H]2OC[C@@H](O2)[C@@H](O)[C@H]1O[C@H](C)C(=O)Nc1ccccc1
inactive	inactive			CC(=O)N[C@H]1[C@@H]2OC[C@@H](O2)[C@@H](O)[C@H]1O[C@H](C)C(=O)N[C@@H](C)C(=O)Nc1ccc([N+](=O)[O-])cc1
